Measurements taken from ChEMBL document CHEMBL1629663, “Postantibiotic effects of telavancin against 16 gram-positive organisms” (Antimicrob Agents Chemother, 2009).
Converted amounts (≈) assume the structure as drawn.

Experiments:
Staphylococcus aureus [1] = assay: Antimicrobial activity against vancomycin-susceptible-, methicillin-resistant Staphylococcus aureus 1130 by microdilution method; type: functional
Streptococcus agalactiae [2] = assay: Antimicrobial activity against Streptococcus agalactiae HMC 5 assessed as time required to induce sub-MIC effect at 0.4 times MIC exposed for 2 hrs by plate counting method; type: functional
Procedure, shortened: (§1)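 Unexposed Mueller-Hinton broth cultures (about 5 × 10^6 CFU/ml, 35°C) were handled as in the PA-SME set but without the 10× MIC pre-exposure. They were diluted 1:1,000, then given telavancin at final 0.2, 0.3 or 0.4× MIC, with a drug-free control. Viable counts were taken every 2 h until McFarland no. 1 turbidity. Effect duration comes from log10 CFU/ml-time plots; two separate experiments with new inocula.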

Enterococcus faecalis [3] = assay: Antimicrobial activity against Enterococcus faecalis ATCC 29212 assessed as time required to induce sub-MIC effect at 0.4 times MIC exposed for 2 hrs by plate counting method; type: functional; procedure, shortened: as §1
Staphylococcus aureus [4] = assay: Antimicrobial activity against vancomycin-intermediate-, methicillin-resistant Staphylococcus aureus 1287 assessed as time required to induce post antibiotic sub-MIC effect at 0.4 times MIC […] by plate counting method; type: functional
Procedure, shortened: (§2)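 PAE was first induced with 10× MIC for 1 h at 35°C (inoculum about 5 × 10^6 CFU/ml, Mueller-Hinton broth) and ended by 1:1,000 dilution. Cultures were then split and given 0.2, 0.3 or 0.4× MIC, with one tube left without drug. Viable counts were taken before exposure, after dilution, then every 2 h until McFarland no. 1 turbidity. Two separate experiments, each with a new inoculum.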

Streptococcus agalactiae [5] = assay: Antimicrobial activity against Streptococcus agalactiae HMC 5 assessed as time required to induce post antibiotic sub-MIC effect at 0.4 times MIC […] by plate counting method; type: functional
Procedure, shortened: (§3)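 Mueller-Hinton broth cultures of about 5 × 10^6 CFU/ml were pre-exposed to telavancin at 10× MIC for 1 h at 35°C, then diluted 1:1,000. Telavancin was re-added to final 0.2, 0.3 or 0.4× MIC, alongside a drug-free tube. Viable counts were taken before exposure, after dilution, then every 2 h until McFarland no. 1 turbidity. Duration comes from log10 CFU/ml-versus-time plots; two separate experiments with fresh inocula.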

Enterococcus faecalis [6] = assay: Antimicrobial activity against Enterococcus faecalis HMC 571 assessed as time required to induce post antibiotic sub-MIC effect at 0.4 times MIC […] by plate counting method; type: functional; procedure, shortened: as §2
Enterococcus faecalis [7] = assay: Antimicrobial activity against Enterococcus faecalis ATCC 29212 by microdilution method; type: functional
Staphylococcus aureus [8] = assay: Antimicrobial activity against vancomycin-susceptible-, methicillin-resistant Staphylococcus aureus 1130 assessed as post-antibiotic effect at 10 times MIC pre-exposed to Telavancin for 1 hr by plate counting method; type: functional
Procedure, shortened: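 Direct colony suspensions (~5 × 10^6 CFU/ml) were exposed to 10× MIC for 1 h at 35°C with shaking in Mueller-Hinton broth, then diluted 1:1,000 to remove drug. Viable plate counts were taken before exposure, at 0 h, then every 2 h until turbidity reached McFarland 1. PAE = T − C, the time for counts to rise 1 log10 versus the unexposed control. Two separate experiments were run.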

Staphylococcus aureus [9] = assay: Antimicrobial activity against heterogenous vancomycin-intermediate-, methicillin-resistant Staphylococcus aureus 873 assessed as post-antibiotic effect at 10 times MIC pre-exposed to Telavancin for 1 hr by plate counting method; type: functional
Procedure, shortened: (§4)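 Viable plate count method in Mueller-Hinton broth. Direct colony suspension inoculum of about 5 × 10^6 CFU/ml was exposed to 10× MIC for 1 h at 35°C in a shaking water bath, then diluted 1:1,000 to remove drug. Counts were taken before exposure, at 0 h, then every 2 h until McFarland no. 1 turbidity. PAE = T − C, the time to a 1 log10 rise versus an unexposed growth control.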

Staphylococcus aureus [10] = assay: Antimicrobial activity against heterogenous vancomycin-intermediate-, methicillin-resistant Staphylococcus aureus 618 assessed as post-antibiotic effect at 10 times MIC pre-exposed to Telavancin for 1 hr by plate counting method; type: functional; procedure, shortened: as §4
Staphylococcus aureus [11] = assay: Antimicrobial activity against vancomycin-susceptible-, methicillin-resistant Staphylococcus aureus 1306 assessed as time required to induce sub-MIC effect at 0.3 times MIC exposed for 2 hrs by plate counting method; type: functional
Procedure, shortened: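 Sub-MIC effect: cultures not preexposed to drug were diluted and handled as in the PA-SME procedure in Mueller-Hinton broth with final 0.2, 0.3 or 0.4× MIC, plus a drug-free control. Viable plate counts were taken every 2 h until McFarland 1 turbidity. Duration was derived from growth curves. Two experiments were run, each with a new inoculum.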

Staphylococcus aureus [12] = assay: Antimicrobial activity against heterogenous vancomycin-intermediate-, methicillin-resistant Staphylococcus aureus 618 assessed as time required to induce sub-MIC effect at 0.3 times MIC […] by plate counting method; type: functional
Procedure, shortened: (§5)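 SME, viable plate count method: no prior drug exposure. About 5 × 10^6 CFU/ml in Mueller-Hinton broth at 35°C received 0.2, 0.3 or 0.4× MIC, alongside a drug-free tube. Counts were taken at the start, then every 2 h until McFarland no. 1 turbidity, as log10 CFU/ml against time. Two separate experiments, each with a new inoculum.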

Streptococcus agalactiae [13] = assay: Antimicrobial activity against Streptococcus agalactiae HMC 5 assessed as time required to induce sub-MIC effect at 0.3 times MIC exposed for 2 hrs by plate counting method; type: functional; procedure, shortened: as §1
Enterococcus faecium [14] = assay: Antimicrobial activity against Enterococcus faecium HMC 588 assessed as time required to induce sub-MIC effect at 0.3 times MIC exposed for 2 hrs by plate counting method; type: functional; procedure, shortened: as §1
Staphylococcus aureus [15] = assay: Antimicrobial activity against vancomycin-susceptible-, methicillin-resistant Staphylococcus aureus 1306 assessed as time required to induce post antibiotic sub-MIC effect at 0.3 times MIC […] by plate counting method; type: functional
Procedure, shortened: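 After 1 h preexposure to 10× MIC at 35°C and 1:1,000 dilution, cultures were split, and drug was re-added to final 0.2, 0.3 or 0.4× MIC, with a drug-free tube. Viable counts were taken every 2 h until McFarland 1 turbidity. Duration was derived from log10 CFU/ml versus time curves. Two experiments were run, each with a new inoculum.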

Staphylococcus aureus [16] = assay: Antimicrobial activity against vancomycin-intermediate-, methicillin-resistant Staphylococcus aureus 1287 assessed as time required to induce post antibiotic sub-MIC effect at 0.3 times MIC […] by plate counting method; type: functional; procedure, shortened: as §2
Staphylococcus aureus [17] = assay: Antimicrobial activity against vancomycin-intermediate-, methicillin-resistant Staphylococcus aureus 1984 assessed as time required to induce post antibiotic sub-MIC effect at 0.3 times MIC […] by plate counting method; type: functional; procedure, shortened: as §2
Enterococcus faecalis [18] = assay: Antimicrobial activity against Enterococcus faecalis HMC 571 assessed as time required to induce post antibiotic sub-MIC effect at 0.3 times MIC […] by plate counting method; type: functional; procedure, shortened: as §3
Enterococcus faecium [19] = assay: Antimicrobial activity against Enterococcus faecium HMC 588 assessed as time required to induce post antibiotic sub-MIC effect at 0.3 times MIC […] by plate counting method; type: functional; procedure, shortened: as §3
Staphylococcus aureus [20] = assay: Antimicrobial activity against heterogenous vancomycin-intermediate-, methicillin-resistant Staphylococcus aureus 873 assessed as time required to induce sub-MIC effect at 0.4 times MIC […] by plate counting method; type: functional; procedure, shortened: as §5
Staphylococcus aureus [21] = assay: Antimicrobial activity against vancomycin-intermediate-, methicillin-resistant Staphylococcus aureus 1984 assessed as time required to induce post antibiotic sub-MIC effect at 0.2 times MIC pre-exposed to Telavancin for 1 hr by plate counting method

## CCCCCCCCCCNCCN[C@@]1(C)C[C@H](O[C@H]2[C@H](Oc3c4cc5cc3Oc3ccc(cc3Cl)[C@@H](O)[C@@H](NC(=O)[C@@H](CC(C)C)NC)C(=O)N[C@@H](CC(N)=O)C(=O)N[C@H]5C(=O)N[C@H]3C(=O)N[C@H](C(=O)N[C@H](C(=O)O)c5cc(O)c(CNCP(=O)(O)O)c(O)c5-c5cc3ccc5O)[C@H](O)c3ccc(c(Cl)c3)O4)O[C@H](CO)[C@@H](O)[C@@H]2O)O[C@@H](C)[C@H]1O [TELAVANCIN]
Staphylococcus aureus [1]
  MIC: 0.12 µg/mL (≈ 0.0684 µM)
Streptococcus agalactiae [2]
  PAE: > 10.7 h
Enterococcus faecalis [3]
  PAE: 3.6 h
Staphylococcus aureus [4]
  PAE: > 10 h
Streptococcus agalactiae [5]
  PAE: > 10.7 h
Enterococcus faecalis [6]
  PAE: 10.6 h
Enterococcus faecalis [7]
  MIC: 0.25 µg/mL (≈ 0.142 µM)
Staphylococcus aureus [8]
  PAE: 1.4 h
Staphylococcus aureus [9]
  PAE: 1.2 h
Staphylococcus aureus [10]
  PAE: 1.7 h
Staphylococcus aureus [11]
  PAE: 5.1 h
Staphylococcus aureus [12]
  PAE: 1.5 h
Streptococcus agalactiae [13]
  PAE: 2.1 h
Enterococcus faecium [14]
  PAE: 7.2 h
Staphylococcus aureus [15]
  PAE: 5.4 h
Staphylococcus aureus [16]
  PAE: 8.6 h
Staphylococcus aureus [17]
  PAE: > 10 h
Enterococcus faecalis [18]
  PAE: 7.2 h
Enterococcus faecium [19]
  PAE: 8.9 h
Staphylococcus aureus [20]
  PAE: 1 h
Staphylococcus aureus [21]
  PAE: 6.8 h
